Results published in ChEMBL document CHEMBL3352791, “Thioaryl naphthylmethanone oxime ether analogs as novel anticancer agents” (J Med Chem, 2014).

Experiments:
MCF7 [1] = assay: Antiproliferative activity against human ER-negative MCF7 cells after 24 hrs by MTT assay; assay type: functional, cell-based
Ishikawa = assay: Antiproliferative activity against human ER-positive Ishikawa cells after 24 hrs by MTT assay; assay type: functional, cell-based
HeLa = assay: Antiproliferative activity against human HeLa cells after 24 hrs by MTT assay; assay type: functional, cell-based
MDA-MB-231 [2] = assay: Antiproliferative activity against human ER-positive MDA-MB-231 cells after 24 hrs by MTT assay; assay type: functional, cell-based
[3] = Antiproliferative activity against human prostate, androgen receptor positive DU145 cells after 24 hrs by MTT assay; assay type: functional, cell-based, DU-145
[4] = Safety index, ratio of IC50 for human MCF10A cells to EC50 for human ER-positive MDA-MB-231 cells; details: MCF10A cells versus
MCF7 [5] = assay: Antiproliferative activity against human ER-negative MCF7 cells after 72 hrs by MTT assay; assay type: functional, cell-based; details: MCF7, 72 h
[6] = Cytotoxicity against human MCF10A cells after 72 hrs by MTT assay; assay type: ADME, cell-based; details: MCF-10A
in vitro = details: human, MCF10A cells versus
MDA-MB-231 [7] = assay: Antiproliferative activity against human ER-positive MDA-MB-231 cells after 72 hrs by MTT assay; assay type: functional, cell-based; details: MDA-MB-231, 72 h
[8] = Safety index, ratio of IC50 for human MCF10A cells to EC50 for human COLO205 cells; assay type: toxicity, cell-based, COLO 205; details: MCF10A cells versus COLO205 cells, read-out: Ratio IC50/EC50
Method in brief: (§1)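 Safety index is the IC50 in the normal cells divided by the EC50 in the cancer cells. Both values come from MTT assays: cells in DMEM with 10% FBS, serum-starved 4 h, then exposed to compound across a 100nM-50µM dose range with 0.1% DMSO as vehicle control.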

[9] = Safety index, ratio of IC50 for human MCF10A cells to EC50 for human HCT116 cells; assay type: toxicity, cell-based, MCF-10A; details: MCF10A cells versus HCT116 cells, read-out: Ratio IC50/EC50; method in brief: as §1
[10] = Antiproliferative activity against human DLD1 cells after 24 hrs by MTT assay; assay type: functional, cell-based; details: DLD-1, 24 h
Method in brief: (§2)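 MTT viability: cells seeded at 1×10^4 per well in DMEM with 10% FBS, left to adhere overnight, then serum-starved 4 h. Compounds were given at a range of doses, with 0.1% DMSO vehicle as control. EC50 was taken from dose-response curves spanning 100nM-50µM. Data are mean ± SEM from at least three independent experiments.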

SW-620 = assay: Antiproliferative activity against human SW620 cells after 24 hrs by MTT assay; assay type: functional, cell-based; details: SW-620, 24 h; method in brief: as §2
HEK293 = assay: Antiproliferative activity against HEK293 cells after 24 hrs by MTT assay; assay type: functional, cell-based; details: Homo sapiens, HEK293, 24 h; method in brief: as §2
[11] = Antiproliferative activity against human HCT116 cells after 24 hrs by MTT assay; assay type: functional, cell-based; details: HCT-116, 24 h; method in brief: as §2
[12] = Antiproliferative activity against human COLO205 cells after 24 hrs by MTT assay; assay type: functional, cell-based; details: COLO 205, 24 h; method in brief: as §2
[13] = Safety index, ratio of IC50 for human MCF10A cells to EC50 for human SW620 cells; assay type: toxicity, cell-based, SW-620; details: MCF10A cells versus SW620 cells, read-out: Ratio IC50/EC50; method in brief: as §1
[14] = Safety index, ratio of IC50 for human MCF10A cells to EC50 for human DLD1 cells; assay type: toxicity, cell-based, MCF-10A; details: MCF10A cells versus DLD1 cells, read-out: Ratio IC50/EC50; method in brief: as §1

| SMILES | EC50 (MCF7 [1]; Homo sapiens, MCF7, 24 h) [µM] | EC50 (Ishikawa; Homo sapiens, Ishikawa, 24 h) [µM] | EC50 (HeLa; Homo sapiens, HeLa, 24 h) [µM] | EC50 (MDA-MB-231 [2]; Homo sapiens, MDA-MB-231, 24 h) [µM] | EC50 ([3]; Homo sapiens, DU-145, 24 h) [µM] | further results |
| --- | --- | --- | --- | --- | --- | --- |
| CSc1ccc(/C(=N\OC(C)CN(C)C)c2cccc3ccccc23)cc1 (configuration not stated) | > 50 | > 50 | > 50 | > 50 | > 50 | – |
| CCN(CC)C(=O)CO/N=C(\c1ccc(SC)cc1)c1cccc2ccccc12 | 28 | > 50 | 25 | 30 | > 50 | – |
| COc1ccc(/C(=N\OCCN2CCCCC2)c2cccc3ccccc23)cc1 | 18 | > 50 | 15 | > 50 | > 50 | – |
| CCN(CC)CCO/N=C(\c1ccc(SC)cc1)c1cccc2ccccc12 [listing 1 of 4 here] | – | – | – | – | – | EC50 (MCF7 [1]; mcf7): > 50 µM; EC50 (Ishikawa; ishikawa): > 50 µM; EC50 (HeLa; hela): > 50 µM; EC50 (MDA-MB-231 [2]; mda-mb-231): > 50 µM; EC50 ([3]; du-145): > 50 µM |
| COc1ccc(/C(=N\OCCN(C)C)c2cccc3ccccc23)cc1 | 15 | > 50 | 23 | > 50 | > 50 | – |
| O=C(c1ccc(OCCN2CCCCC2)cc1)c1c(-c2ccc(O)cc2)sc2cc(O)ccc12 [RALOXIFENE] | 23 | 20 | – | 30 | > 50 | – |
| CSc1ccc(/C(=N\OCCN(C)C)c2cccc3ccccc23)cc1 | 14 | 9 | 14 | 12.8 | 15 | – |
| CCOC(=O)CO/N=C(\c1ccc(SC)cc1)c1cccc2ccccc12 | 30 | > 50 | 18 | 35 | > 50 | – |
| CSc1ccc(/C(=N\OCCCN2CCC(C)CC2)c2cccc3ccccc23)cc1 | 6.5 | > 50 | > 50 | 20 | 10 | – |
| CCN(CCCCO/N=C(\c1ccc(SC)cc1)c1cccc2ccccc12)Cc1ccccc1 | > 50 | > 50 | 10 | > 50 | > 50 | – |
| CSc1ccc(/C(=N\OCCCN2CCCCC2)c2cccc3ccccc23)cc1 | 5 | 12 | 6.5 | 20 | 15 | selectivity ratio [4]: 0.5; EC50 (MCF7 [5]): 5 µM; IC50 [6]: 10 µM; selectivity ratio (in vitro): 2; EC50 (MDA-MB-231 [7]): 20 µM |
| CCN(CC)CCO/N=C(\c1ccc(OC)cc1)c1cccc2ccccc12 | 20 | > 50 | > 50 | > 50 | > 50 | – |
| COc1ccc(/C(=N\OCCN(C(C)C)C(C)C)c2cccc3ccccc23)cc1 | 23 | > 50 | > 50 | > 50 | > 50 | – |
| COc1ccc(/C(=N\OCCN2CCCCCC2)c2cccc3ccccc23)cc1 | 25 | > 50 | 20.5 | 30 | 35 | – |
| CSc1ccc(/C(=N\OCCCN2CCOCC2)c2cccc3ccccc23)cc1 | > 50 | > 50 | > 50 | > 50 | > 50 | – |
| CSc1ccc(/C(=N\OCCN(C(C)C)C(C)C)c2cccc3ccccc23)cc1 | > 50 | > 50 | > 50 | > 50 | > 50 | – |
| CCN(CC)CCO/N=C(\c1ccc(SC)cc1)c1cccc2ccccc12 [listing 2 of 4 here] | – | – | – | – | – | EC50 (MCF7 [1]; mcf7): 18.5 µM; EC50 (Ishikawa; ishikawa): 20 µM; EC50 (MDA-MB-231 [2]; mda-mb-231): 14.8 µM; EC50 ([3]; du-145): 20 µM |
| CSc1ccc(/C(=N\OCCN2CCCCCC2)c2cccc3ccccc23)cc1 | > 50 | > 50 | > 50 | > 50 | > 50 | – |

| SMILES | EC50 (MCF7 [1]; Homo sapiens, MCF7, 24 h) [µM] | EC50 (Ishikawa; Homo sapiens, Ishikawa, 24 h) [µM] | EC50 (HeLa; Homo sapiens, HeLa, 24 h) [µM] | EC50 (MDA-MB-231 [2]; Homo sapiens, MDA-MB-231, 24 h) [µM] | EC50 ([3]; Homo sapiens, DU-145, 24 h) [µM] | further results |
| --- | --- | --- | --- | --- | --- | --- |
| CSc1ccc(/C(=N\OCCCN(C)C)c2cccc3ccccc23)cc1 | 8 | 7 | 8 | 7.2 | 9.5 | selectivity ratio [4]: 5.3; EC50 (MCF7 [5]): 1 µM; IC50 [6]: 30 µM; selectivity ratio (in vitro): 30; EC50 (MDA-MB-231 [7]): 5.6 µM |
| CCN(CC)CCO/N=C(\c1ccc(SC)cc1)c1cccc2ccccc12 [listing 3 of 4 here] | – | – | – | – | – | EC50 (MCF7 [1]; mcf7): 13.5 µM; EC50 (Ishikawa; ishikawa): 25 µM; EC50 (HeLa; hela): 20 µM; EC50 (MDA-MB-231 [2]; mda-mb-231): 8.8 µM; EC50 ([3]; du-145): 25 µM |
| COc1ccc(/C(=N\OCCN2CCOCC2)c2cccc3ccccc23)cc1 | 20 | > 50 | > 50 | 25 | > 50 | – |
| CCCCN(C)CCCO/N=C(\c1ccc(SC)cc1)c1cccc2ccccc12 | > 50 | > 50 | 8 | > 50 | > 50 | – |
| CC/C(=C(\c1ccc(O)cc1)c1ccc(OCCN(C)C)cc1)c1ccccc1 [AFIMOXIFENE] | 8.8 | 11.5 | – | 8 | 10 | selectivity ratio [4]: 1.28; EC50 (MDA-MB-231 [7]): 7.8 µM |
| COc1ccc(/C(=N\OC(C)CN(C)C)c2cccc3ccccc23)cc1 (configuration not stated) | > 50 | > 50 | > 50 | > 50 | > 50 | – |
| O=c1[nH]cc(F)c(=O)[nH]1 [FLUOROURACIL] | – | – | – | – | – | selectivity ratio [8]: 1.2; selectivity ratio [9]: 0.97; EC50 [10]: 16.3 µM; EC50 (SW-620): > 50 µM; IC50 (HEK293): 48.7 µM; EC50 [11]: > 50 µM; EC50 [12]: 38.1 µM; selectivity ratio [13]: 0.97; selectivity ratio [14]: 2.98 |
| CSc1ccc(/C(=N\OCCN2CCCC2)c2cccc3ccccc23)cc1 | 6.6 | 6 | 6.6 | 5.01 | 9.5 | selectivity ratio [4]: 1.4; EC50 (MCF7 [5]): 5 µM; IC50 [6]: 5.5 µM; selectivity ratio (in vitro): 1.1; EC50 (MDA-MB-231 [7]): 3.8 µM |
| CCN(CC)CCO/N=C(\c1ccc(SC)cc1)c1cccc2ccccc12 [listing 4 of 4 here] | – | – | – | – | – | EC50 (MCF7 [1]; mcf7): 14.8 µM; EC50 (Ishikawa; ishikawa): 15 µM; EC50 (MDA-MB-231 [2]; mda-mb-231): 11.2 µM; EC50 ([3]; du-145): 18.5 µM |
| CCCCC(CC)CNCCCO/N=C(\c1ccc(OC)cc1)c1cccc2ccccc12 (configuration not stated) | > 50 | > 50 | > 50 | > 50 | > 50 | – |
| CSc1ccc(/C(=N\OCCN2CCCCC2)c2cccc3ccccc23)cc1 | 13.5 | 10 | 13.5 | 8.8 | 10 | – |
| CSc1ccc(/C(=N\OCCN2CCOCC2)c2cccc3ccccc23)cc1 | > 50 | > 50 | > 50 | > 50 | > 50 | – |
| CSc1ccc(/C(=N\OCCCCN2CCCCC2)c2cccc3ccccc23)cc1 | 8 | 18 | 18 | 18 | 7.5 | selectivity ratio [4]: 0.5; EC50 (MCF7 [5]): 8 µM; IC50 [6]: 10 µM; selectivity ratio (in vitro): 1.2; EC50 (MDA-MB-231 [7]): 18 µM |
| COc1ccc(/C(=N\OCCN2CCCC2)c2cccc3ccccc23)cc1 | 25 | > 50 | 20 | > 50 | > 50 | – |
| COc1ccc(/C(=N\OCCCN(C)C)c2cccc3ccccc23)cc1 | 20.5 | > 50 | > 50 | > 50 | > 50 | – |
| CSc1ccc(/C(=N\OCCCCNCCc2ccccc2)c2cccc3ccccc23)cc1 | 18 | > 50 | > 50 | 20 | > 50 | – |
| CSc1ccc(/C(=N\OCCCCN2CCCC2)c2cccc3ccccc23)cc1 | > 50 | > 50 | > 50 | > 50 | > 50 | – |
| CSc1ccc(/C(=N\O)c2cccc3ccccc23)cc1 | 18 | > 50 | 18 | 20 | > 50 | – |
